IC50 data for 13 compounds are collected here from ChEMBL document CHEMBL1126696, “N-(arylalkyl)farnesylamines: new potent squalene synthetase inhibitors” (J Med Chem, 1993).

Structures are written as SMILES.

For one assay, the target named is T1, Squalene synthase (Rattus norvegicus, UniProt Q02769).
T1 sequence (Q02769 whole entry): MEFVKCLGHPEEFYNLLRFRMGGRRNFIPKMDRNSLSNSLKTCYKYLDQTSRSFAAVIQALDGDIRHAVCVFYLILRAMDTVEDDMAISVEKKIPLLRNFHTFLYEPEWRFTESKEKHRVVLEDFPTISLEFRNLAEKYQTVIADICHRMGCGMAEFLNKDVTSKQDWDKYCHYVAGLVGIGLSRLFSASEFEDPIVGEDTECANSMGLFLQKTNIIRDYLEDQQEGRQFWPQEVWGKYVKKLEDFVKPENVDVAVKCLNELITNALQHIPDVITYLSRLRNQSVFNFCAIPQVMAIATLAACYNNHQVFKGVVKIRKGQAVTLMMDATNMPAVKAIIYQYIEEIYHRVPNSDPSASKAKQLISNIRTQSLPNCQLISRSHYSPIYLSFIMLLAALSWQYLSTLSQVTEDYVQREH
The assay can be described thus: Inhibitory activity against squalene synthetase in rat liver microsomes. Also on record: species or system Microsome. The method in brief:
(§1)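 Rat liver microsomes (about 1 mg/mL protein) were prepared in pH 7.4 phosphate buffer with EDTA and stored at -80 °C. Samples were preincubated at 37 °C under nitrogen for 5 min. Final NADPH was 1.2 mM and MgCl2 5 mM. Tritiated farnesyl pyrophosphate started a 10-min reaction at 37 °C under nitrogen. Products were counted by liquid scintillation. Reactions ran in duplicate at several concentrations across at least four independent assays. IC50 was derived by linear regression of the pooled data.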
One may read the IC50 as the concentration at which inhibition is half-maximal. In the case of `CC(C)=CCC/C(C)=C/CC/C(C)=C/COCc1cccnc1`, the IC50 came out at 33 µM.
On the same count and under the same terms, the value for `CC(C)=CCC/C(C)=C/CC/C(C)=C/CNCc1ccncc1` was 0.1 µM; that for `CC(C)CCCC(C)CCCC(C)CCNCc1cccnc1` (stereo not given) was 7 µM.
Same read-out and setting: as for `CCNC/C=C(\C)CC/C=C(\C)CCC=C(C)C`, the figure is 0.6 µM.
Still for that read-out and setting: as for `CC(C)=CCC/C(C)=C/CNCc1cccnc1`, the figure is 23 µM; as for `CCN(C/C=C(\C)CC/C=C(\C)CCC=C(C)C)C/C=C(\C)CC/C=C(\C)CCC=C(C)C`, 182 µM.
In turn, `CC(C)=CCC/C(C)=C/CC/C(C)=C/CNCc1ccccc1` gave an IC50 of 0.1 µM.
The same measure, in the same setting: the value for `CC(C)=CCC/C(C)=C/CC/C(C)=C/CNCC(C)CC/C=C(\C)CCC=C(C)C` (stereo not given) was 1 µM; that for `CC(C)=CCC/C(C)=C/CCC(C)CNCc1cccnc1` (stereo not given) was 23 µM.
The same measure, in the same setting: as for `CC(C)=CCC/C(C)=C/CC/C(C)=C/CNC/C=C(\C)CC/C=C(\C)CCC=C(C)C`, the figure is 48 µM; as for `CC(C)=CCC/C(C)=C/CC/C(C)=C/CNCc1cccnc1`, 0.05 µM.
Compound `CC(C)=CCC/C(C)=C/CC/C(C)=C/COC/C=C(\C)CC/C=C(\C)CCC=C(C)C` came in with an IC50 of 828 µM.
Same read-out and setting: the value for `CCN(C/C=C(\C)CC/C=C(\C)CCC=C(C)C)Cc1cccnc1` was 4.9 µM.

The target in a further assay is T1, Squalene synthase. The assay can be described thus: Tested for inhibitory activity against squalene synthetase in the presence of inorganic pyrophosphate (PPi). The method in brief: as §1
As for `CC(C)=CCC/C(C)=C/CC/C(C)=C/CNCc1ccccc1`, the half-inhibitory concentration (IC50) was 0.01 µM.
On the same count and under the same terms, the value for `CC(C)=CCC/C(C)=C/CC/C(C)=C/CNCc1cccnc1` was 0.004 µM.
